Source: paper PMC7302971 (Bioorganic chemistry, 2020)

Tests used:
KCL-22 leukemia cells = assay: Differential Nuclear Staining; assay type: cell-based, human; settings: Homo sapiens, KCL-22, 48 h
How it was run: (§1)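 Cells were seeded at 10,000/well and exposed to test compound for 48 h at 1% (v/v) final DMSO. The first screen used a single concentration with controls in quadruplicate. Dose-response used 0.5–100 μM in triplicate. Controls: DMSO vehicle, hydrogen peroxide (positive), untreated (negative). Hoechst 33342 plus PI were added 2 h before automated imaging, and colocalised signal was scored as dead. […] Two-tailed t-test versus DMSO.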

CEM leukemia cells = assay: Differential Nuclear Staining; assay type: cell-based, human; settings: 48 h
How it was run: as §1

HDAC2 = HDAC2 (Homo sapiens, UniProt Q92769); assay: HDAC enzyme activity assay; assay type: biochemical
Chain of HDAC2 (Q92769 whole entry): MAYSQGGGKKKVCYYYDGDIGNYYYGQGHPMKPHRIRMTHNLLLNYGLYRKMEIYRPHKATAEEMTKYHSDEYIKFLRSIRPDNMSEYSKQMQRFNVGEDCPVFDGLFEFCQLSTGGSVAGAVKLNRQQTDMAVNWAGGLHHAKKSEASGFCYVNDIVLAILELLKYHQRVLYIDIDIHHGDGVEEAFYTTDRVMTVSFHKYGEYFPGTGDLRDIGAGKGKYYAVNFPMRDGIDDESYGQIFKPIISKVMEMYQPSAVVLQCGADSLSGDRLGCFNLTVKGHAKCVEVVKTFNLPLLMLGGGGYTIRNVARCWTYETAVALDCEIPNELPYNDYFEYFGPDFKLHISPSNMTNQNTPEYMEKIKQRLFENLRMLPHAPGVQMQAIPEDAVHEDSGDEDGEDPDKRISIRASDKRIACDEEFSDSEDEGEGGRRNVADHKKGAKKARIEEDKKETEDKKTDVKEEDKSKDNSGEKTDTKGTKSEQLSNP
How it was run: (§2)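 Commercial enzyme was preincubated with serial inhibitor dilutions for 60 min at 30 °C in 25 mM Tris-HCl pH 8.0, 75 mM KCl and 0.001% Pluronic F-127. Reaction was started with 50 μM Boc-Lys(acetyl)-AMC, run 60 min at 30 °C, and stopped with 4.17 μM SAHA. Trypsin (0.4 mg/ml) released AMC, read at Ex 350/Em 450 nm. IC50 came from a four-parameter logistic fit.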

HDAC5 = HDAC5 (Homo sapiens, UniProt Q9UQL6); assay: HDAC enzyme activity assay; assay type: biochemical
Chain of HDAC5 (Q9UQL6 whole entry): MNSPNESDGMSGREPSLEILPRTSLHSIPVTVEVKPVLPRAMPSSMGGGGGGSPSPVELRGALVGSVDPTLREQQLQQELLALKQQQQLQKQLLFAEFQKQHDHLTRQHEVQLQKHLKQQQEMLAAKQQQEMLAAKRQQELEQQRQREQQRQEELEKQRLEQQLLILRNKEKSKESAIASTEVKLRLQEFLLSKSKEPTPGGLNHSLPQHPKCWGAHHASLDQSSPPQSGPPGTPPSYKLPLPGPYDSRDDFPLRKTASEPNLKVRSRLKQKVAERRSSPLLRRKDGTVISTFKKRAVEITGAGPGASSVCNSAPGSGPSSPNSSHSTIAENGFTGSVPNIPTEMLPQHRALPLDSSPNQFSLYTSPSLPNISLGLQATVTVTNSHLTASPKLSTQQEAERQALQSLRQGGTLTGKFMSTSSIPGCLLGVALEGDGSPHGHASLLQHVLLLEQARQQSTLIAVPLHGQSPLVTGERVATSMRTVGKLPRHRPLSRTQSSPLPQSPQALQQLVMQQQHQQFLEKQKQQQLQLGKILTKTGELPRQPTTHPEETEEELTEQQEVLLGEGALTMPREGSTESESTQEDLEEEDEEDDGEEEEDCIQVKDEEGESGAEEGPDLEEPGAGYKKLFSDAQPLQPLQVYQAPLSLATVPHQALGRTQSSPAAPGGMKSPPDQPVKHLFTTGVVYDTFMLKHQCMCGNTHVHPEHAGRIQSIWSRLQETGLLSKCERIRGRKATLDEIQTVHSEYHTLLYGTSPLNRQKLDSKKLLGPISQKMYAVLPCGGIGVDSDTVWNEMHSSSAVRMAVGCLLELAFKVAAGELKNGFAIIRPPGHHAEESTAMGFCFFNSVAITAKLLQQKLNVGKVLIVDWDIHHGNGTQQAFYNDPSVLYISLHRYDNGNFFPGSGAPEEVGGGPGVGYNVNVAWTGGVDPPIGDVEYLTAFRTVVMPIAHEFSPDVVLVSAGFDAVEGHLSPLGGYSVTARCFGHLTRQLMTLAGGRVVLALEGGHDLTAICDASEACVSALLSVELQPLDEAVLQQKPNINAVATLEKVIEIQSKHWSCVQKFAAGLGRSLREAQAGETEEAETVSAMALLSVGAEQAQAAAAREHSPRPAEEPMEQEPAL
How it was run: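 Commercial HDAC5 was preincubated with serial inhibitor dilutions for 60 min at 30 °C in Tris-HCl pH 8.0 buffer. Reaction used 20 μM Boc-Lys(trifluoroacetyl)-AMC for 60 min at 30 °C and was stopped with 1.7 μM SATFMK. Trypsin development followed, then AMC fluorescence at 350/450 nm. IC50 came from a four-parameter logistic fit.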

HDAC3 = HDAC3 (Homo sapiens, UniProt O15379); assay: HDAC enzyme activity assay; assay type: biochemical
Chain of HDAC3 (O15379 whole entry): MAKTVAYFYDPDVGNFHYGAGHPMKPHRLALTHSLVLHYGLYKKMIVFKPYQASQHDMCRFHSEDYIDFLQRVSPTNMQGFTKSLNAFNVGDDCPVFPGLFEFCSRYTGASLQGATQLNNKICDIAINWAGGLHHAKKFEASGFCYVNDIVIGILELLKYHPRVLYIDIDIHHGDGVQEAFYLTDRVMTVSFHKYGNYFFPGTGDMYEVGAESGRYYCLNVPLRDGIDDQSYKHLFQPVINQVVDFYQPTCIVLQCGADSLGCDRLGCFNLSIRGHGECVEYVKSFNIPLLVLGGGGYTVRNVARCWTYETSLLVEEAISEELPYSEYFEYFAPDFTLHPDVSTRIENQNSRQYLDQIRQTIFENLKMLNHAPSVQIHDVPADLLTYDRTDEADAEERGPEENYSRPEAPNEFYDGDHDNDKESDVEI
Chain of HDAC3 (Q9Y618 395-489 partner limits assumed): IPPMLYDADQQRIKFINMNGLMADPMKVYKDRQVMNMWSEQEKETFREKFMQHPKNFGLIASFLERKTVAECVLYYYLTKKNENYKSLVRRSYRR
How it was run: as §2

HDAC7 = target: T1, HDAC7 (Homo sapiens, UniProt Q8WUI4); assay: HDAC enzyme activity assay; assay type: biochemical
T1 sequence (Q8WUI4 1-952): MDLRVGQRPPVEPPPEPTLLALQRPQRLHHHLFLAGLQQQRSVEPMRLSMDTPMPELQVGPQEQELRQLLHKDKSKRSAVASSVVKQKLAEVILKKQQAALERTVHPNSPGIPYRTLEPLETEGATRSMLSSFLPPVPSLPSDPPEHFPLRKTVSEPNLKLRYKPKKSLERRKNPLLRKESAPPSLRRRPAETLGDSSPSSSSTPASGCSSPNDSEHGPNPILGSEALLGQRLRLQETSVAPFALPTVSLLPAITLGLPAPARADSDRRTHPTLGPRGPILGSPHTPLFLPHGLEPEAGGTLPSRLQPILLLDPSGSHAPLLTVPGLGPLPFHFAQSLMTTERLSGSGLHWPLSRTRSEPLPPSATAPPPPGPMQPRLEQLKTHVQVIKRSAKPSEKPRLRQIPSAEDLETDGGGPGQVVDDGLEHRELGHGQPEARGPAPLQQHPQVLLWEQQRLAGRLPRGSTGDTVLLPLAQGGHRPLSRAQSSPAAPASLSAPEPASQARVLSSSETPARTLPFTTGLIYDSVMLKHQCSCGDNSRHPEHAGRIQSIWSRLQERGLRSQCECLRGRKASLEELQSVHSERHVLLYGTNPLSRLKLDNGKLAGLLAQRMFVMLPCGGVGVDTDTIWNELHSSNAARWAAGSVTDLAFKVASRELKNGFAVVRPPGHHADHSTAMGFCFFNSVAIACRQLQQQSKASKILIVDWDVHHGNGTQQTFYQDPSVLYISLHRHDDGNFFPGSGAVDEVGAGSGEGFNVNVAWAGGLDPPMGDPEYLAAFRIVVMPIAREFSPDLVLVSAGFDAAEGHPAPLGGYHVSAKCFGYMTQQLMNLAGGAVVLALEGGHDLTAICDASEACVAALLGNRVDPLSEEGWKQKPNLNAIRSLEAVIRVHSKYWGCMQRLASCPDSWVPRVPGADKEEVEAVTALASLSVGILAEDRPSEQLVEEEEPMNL
How it was run: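 Commercial HDAC7 was preincubated with serial inhibitor dilutions for 60 min at 30 °C in 25 mM Tris-HCl pH 8.0, 75 mM KCl and 0.001% Pluronic F-127. The AMC-substrate reaction ran 60 min at 30 °C, followed by trypsin development and fluorescence reading at Ex 350/Em 450 nm. IC50 came from a four-parameter logistic fit.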

GLUT4 = target: T2, GLUT4 (Homo sapiens, UniProt P14672); assay: GLUT transport inhibition assay in hxt0 yeast cells; assay type: cell-based; settings: 50 μM compound, 5 mM C14-glucose
T2 sequence (P14672 1-509): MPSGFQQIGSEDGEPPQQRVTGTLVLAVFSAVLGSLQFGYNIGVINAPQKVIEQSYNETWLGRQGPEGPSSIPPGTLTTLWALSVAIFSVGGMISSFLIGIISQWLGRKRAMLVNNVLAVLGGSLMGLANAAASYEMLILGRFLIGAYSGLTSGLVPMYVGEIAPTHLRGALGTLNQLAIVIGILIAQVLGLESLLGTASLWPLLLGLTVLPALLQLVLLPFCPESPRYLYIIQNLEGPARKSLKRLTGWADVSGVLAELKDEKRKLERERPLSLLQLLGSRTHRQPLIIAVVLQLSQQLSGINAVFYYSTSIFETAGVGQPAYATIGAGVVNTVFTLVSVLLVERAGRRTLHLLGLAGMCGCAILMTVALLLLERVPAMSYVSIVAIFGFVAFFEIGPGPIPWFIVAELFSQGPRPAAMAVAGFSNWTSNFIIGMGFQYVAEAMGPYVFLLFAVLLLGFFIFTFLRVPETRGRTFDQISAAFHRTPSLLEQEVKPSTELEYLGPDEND
How it was run: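 Human GLUT4 was expressed in VW4000fgy1erg4 yeast (1% maltose, then 0.2% glucose, SC-uracil). GLUT5 was expressed in VW4000 (YEP with 2% maltose and G418, then 2% fructose). PBS-washed cells were exposed to 50 μM test compound. Uptake of 14C-glucose (5 mM, GLUT4) or 14C-fructose (10 mM, GLUT5) ran 10 min, followed by quench, filtration and scintillation counting. Activity was relative to 1% DMSO and to saturating phloretin (GLUT4) or MSNBA (GLUT5). Triplicates.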

`O=C(CN1C(=O)SC(=Cc2ccccn2)C1=O)Nc1nc2ccccc2s1` [Compound P19, N-(benzo[d]thiazol-2-yl)-2-(2,4-dioxo-5-(pyridin-2-ylmethylene)thiazolidin-3-yl)acetamide] was tested, and the CC50 (KCL-22 leukemia cells) was 43.2 ± 0.23 µM, the CC50 (CEM leukemia cells; Homo sapiens) was 79.9 ± 3.74 µM and the IC50 (HDAC2) was 41 µM. For the same compound, the IC50 (HDAC5) was > 50 µM, the IC50 (HDAC3) was > 50 µM and the IC50 (HDAC7) was > 50 µM. For the same compound, the “relative transport activity of GLUT4” value (GLUT4) was “ineffective”.
With `Cc1c(NC(=O)CN2C(=O)SC(=Cc3ccccn3)C2=O)c(=O)n(-c2ccccc2)n1C` [Compound P10, N-(1,5-dimethyl-3-oxo-2-phenyl-2,3-dihydro-1H-pyrazol-4-yl)-2-(2,4-dioxo-5-(pyridin-2-ylmethylene)thiazolidin-3-yl)acetamide] the CC50 (KCL-22 leukemia cells) was 17.4 ± 2.4 µM, the “cell death at 100 μM” value (CEM leukemia cells; CEM, DNS assay, 100 μM) was 2.39% cell death at 100 μM and the IC50 (HDAC2) was 45 µM. The IC50 (HDAC5) was 43 µM, the IC50 (HDAC3) was > 50 µM and the IC50 (HDAC7) was > 50 µM.
